The text below walks through data of ChEMBL document CHEMBL1250469, “Design, synthesis, and biological evaluation of ketoprofen analogs as potent cyclooxygenase-2 inhibitors” (Bioorg Med Chem, 2010).

The species entered for the assay is Ovis aries. Kind of assay: Selectivity index, ratio of IC50 for sheep COX1 to IC50 for COX2. The procedure, abridged: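 Ratio of IC50 for COX-1 to IC50 for COX-2. Both come from the ovine chemiluminescent COX assay, with arachidonic acid as substrate and a naphthalene hydrazide luminescence read-out. Each IC50 is the mean of two determinations.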
Regarding `[N-]=[N+]=Nc1ccc(-c2cc(C(=O)O)c3cc(C(=O)c4ccccc4)ccc3n2)cc1`, the Ratio IC50 was more than 1300.

As to `[N-]=[N+]=Nc1ccc(-c2cc(C(=O)O)c3cccc(C(=O)c4ccccc4)c3n2)cc1`, the Ratio IC50 was 1150.

For the molecule `CC(=O)Nc1ccc(-c2cc(C(=O)O)c3cccc(C(=O)c4ccccc4)c3n2)cc1`, the Ratio IC50 is 115.

In the case of `CS(=O)(=O)c1ccc(-c2cc(C(=O)O)c3cccc(C(=O)c4ccccc4)c3n2)cc1`, the Ratio IC50 was 231.

`CC(=O)Nc1ccc(-c2cc(C(=O)O)c3cc(C(=O)c4ccccc4)ccc3n2)cc1`: the Ratio IC50 worked out at 256.

With `CS(=O)(=O)c1ccc(-c2cc(C(=O)O)c3cc(C(=O)c4ccccc4)ccc3n2)cc1`, the Ratio IC50 was found to be 317.
